A selection: hits, their analogues and other compounds. The true share with any hit is near 3.3%.
ABHD4 inh: ABHD4 inhibitors, primary screen, biochemical, fluorescence polarization, mouse | purified mABHD4, FP-Rh probe fluorescence polarization | inhibition, % at 8.92 µM | hit rate 0.54% among 370,000 | AID 720543, 2013;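 active = inhibition exceeding the mean over every tested compound plus 3 SD, cut at about 30% in these data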;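 note: 0% = plate median of compound wells and 100% = S159A mutant with DMSO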
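Assay system: mABHD4 protein; medium: HEPES pH 7.0, NaCl, Pluronic buffer; dosing: 8.92 µM, single dose; schedule: 45 min + 60 min at 25 °C; signal: FP readout, ex 525 nm / em 598 nm; read-out: normalized percent inhibition of probe labeling; repeats: single replicate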
TCR-CD3 inh: inhibitors of human TCR-CD3 interaction, primary screen, biochemical, fluorescence, TAMRA-labeled TCR probe | T-cell receptor (TCR) | inhibition, % at 9.4 µM | hit rate 0.37% among 360,000 | AID 651800, 2012; in the data active = inhibition above about 19%;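 note: recombinant mutant TCR 2C K166C tagged with TAMRA read by polarization; 0% = receptor in buffer alone and 100% = receptor with positive control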
PRMT1 inh: PRMT1 methyltransferase inhibitors, primary screen, biochemical, fluorescence polarization; Protein arginine N-methyltransferase 1 (Homo sapiens), Q99873; recombinant PRMT1, activity-based probe fluorescence polarization; inhibition, % at 2.79 µM; hit rate 1.3% among 370,000;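 active = inhibition above about 21% made by adding two undisclosed values, limit read from the data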
rCAG RNA binder: binders of r(CAG) RNA repeats, primary screen, biochemical, fluorescence; inhibition, % at 3 µM; hit rate 1.3% among 370,000; r(CAG) RNA repeat, TO-PRO-1 dye displacement fluorescence;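 active = inhibition above the plate cutoff, the mean of all test compounds on that plate plus 3 SD, cut at about 35% in these data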;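 note: 0% = DMSO alone and 100% = 100 µM mitoxantrone as full dye displacement; higher means more dye released from RNA so lower well fluorescence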
SIAE primary: human SIAE inhibitors, primary screen, biochemical, fluorescence polarization, FP-Rh probe, 1536-well HTS. Sialate O-acetylesterase (Homo sapiens), Q9HAT2. SIAE FP-Rh probe binding. hit rate 0.69% among 370,000. AID 1053197, 2014. inhibition, % at 9.66 µM;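 active = inhibition above a cutoff: mean of compounds within the control limits plus 3 SD of those, cut at about 17% in these data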;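 note: 0% = plate median of compound wells and 100% = probe without SIAE protein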
Target sequence (Q9HAT2 whole entry, looked up): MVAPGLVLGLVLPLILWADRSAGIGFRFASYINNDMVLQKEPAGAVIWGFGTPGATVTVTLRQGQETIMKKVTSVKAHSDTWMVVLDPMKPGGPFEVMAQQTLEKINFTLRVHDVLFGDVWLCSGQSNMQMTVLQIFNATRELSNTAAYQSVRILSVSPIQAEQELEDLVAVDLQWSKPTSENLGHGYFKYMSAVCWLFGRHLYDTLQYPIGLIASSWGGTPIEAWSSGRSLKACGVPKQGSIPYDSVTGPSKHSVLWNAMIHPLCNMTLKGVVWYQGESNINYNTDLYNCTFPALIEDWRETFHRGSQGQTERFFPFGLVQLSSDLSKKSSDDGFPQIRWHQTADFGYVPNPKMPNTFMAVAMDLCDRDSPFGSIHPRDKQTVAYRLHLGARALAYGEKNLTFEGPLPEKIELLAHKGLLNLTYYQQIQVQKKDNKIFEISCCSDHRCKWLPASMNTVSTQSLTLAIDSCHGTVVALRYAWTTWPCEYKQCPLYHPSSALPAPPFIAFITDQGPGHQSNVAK
rCAG binder conf: small molecules binding CAG repeat RNA – biochemical, fluorescence, confirmation; inhibition, % at 3 µM; r(CAG) RNA repeat, TO-PRO-1 dye displacement fluorescence; shares compounds with rCAG RNA binder; hit rate 70% among 4,300;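 active = inhibition above a per-plate cutoff, the mean inhibition of sample wells plus 3 SD, cut at about 35% in these data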;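 note: loss of TO-PRO-1 fluorescence as compound displaces dye from 1x1 AA loop RNA; 0% = DMSO only wells and 100% = 100 µM mitoxantrone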
dCAG dye counter: displacement of TO-PRO-1 from CAG DNA duplex, counter-screen for rCAG RNA repeat binder project, biochemical, fluorescence, TO-PRO-1 dye, d(CAG) DNA oligo. inhibition, % at 3 µM. hit rate 94% among 4,300. shares compounds with rCAG RNA binder. d(CAG) DNA oligo TO-PRO-1 dye displacement. AID 652068, 2013;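 active = inhibition above its plate's cutoff, the mean test-well inhibition plus 3 SD, cut at about 4.8% in these data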;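 note: 0% = DNA dye mix with DMSO and 100% = 100 µM mitoxantrone; hits displace the dye from DNA and so lower well fluorescence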
DNA CAG DR: inhibitors of DNA CAG/GTC TO-PRO-1 complex, dose response, counter-screen for rCAG RNA repeat binder project, biochemical, fluorescence, TO-PRO-1 dye; shares compounds with rCAG RNA binder; DNA CAG/GTC duplex TO-PRO-1 dye displacement fluorescence; AID 686960, 2013; hit rate 20% among 250; IC50, µM; in the data active = IC50 below about 10 µM
An asterisk follows results filed as active.

What do the screens show for `COc1ccc(-n2c(SCC(=O)Nc3nccs3)nnc2-c2ccccc2)cc1`?
ABHD4 inh: 5; TCR-CD3 inh: 3; PRMT1 inh: 0; rCAG RNA binder: -2; SIAE primary: -3

Results for COc1ccc(-n2c(SCC(=O)Nc3ccc(S(=O)(=O)Nc4nccs4)cc3)nnc2-c2ccccc2)cc1 ?
ABHD4 inh: -21; PRMT1 inh: 4; rCAG RNA binder: 78*; SIAE primary: -18; rCAG binder conf: 72*; dCAG dye counter: 37*

What do the screens show for `O=C(NC1CCC1)c1ccc(C#Cc2cccc(F)c2)cn1`?
ABHD4 inh: -8; PRMT1 inh: 2; rCAG RNA binder: -1; SIAE primary: 2

How did COc1ccc(CN2C[C@@H](CO)O[C@@H](n3cnc4c(NCc5cc(OC)c(OC)c(OC)c5)ncnc43)C2)cc1 do in these assays?
ABHD4 inh: 0; TCR-CD3 inh: 0; PRMT1 inh: 9; rCAG RNA binder: 2; SIAE primary: 2

Results for COc1ccc(C)cc1NC(=O)CSc1nnc(-c2n[nH]c3c2CCC3)n1N ?
ABHD4 inh: -3; PRMT1 inh: 4; rCAG RNA binder: 2; SIAE primary: 1

How did COc1ccccc1Cc1c(-c2ccc(F)cc2)nc2c(C)cc(Br)cn12 do in these assays?
ABHD4 inh: -9; TCR-CD3 inh: 2; PRMT1 inh: 2; rCAG RNA binder: 9; SIAE primary: -8

Results for CC1CN(S(=O)(=O)c2ccc(C(=O)Nc3ccc(S(=O)(=O)Nc4nccs4)cc3)cc2)CC(C)O1 (stereo unspecified) ?
ABHD4 inh: -1; TCR-CD3 inh: 7; PRMT1 inh: 0; rCAG RNA binder: 57*; SIAE primary: -19; rCAG binder conf: 65*; dCAG dye counter: 19*

Results for COc1ccc(-n2c(COc3ccc(C)cc3)nnc2SCC(=O)Nc2ccc(S(=O)(=O)Nc3cc(C)nc(C)n3)cc2)cc1 ?
ABHD4 inh: -7; PRMT1 inh: -1; rCAG RNA binder: 51*; SIAE primary: -5; rCAG binder conf: 44*; dCAG dye counter: 14*

How did Cc1ccc([C@@H]2CC=C(C(=O)O)[C@H](c3ccc(F)cc3)N2S(=O)(=O)c2ccc(C)cc2)cc1 do in these assays?
ABHD4 inh: 5; TCR-CD3 inh: 5; PRMT1 inh: 3; rCAG RNA binder: 54*; SIAE primary: -6; rCAG binder conf: 61*; dCAG dye counter: 24*

Results for CN(Cc1ccccc1)C(=O)OCc1cn(Cc2ccc(F)c(F)c2)nn1 ?
ABHD4 inh: 4; PRMT1 inh: -1; rCAG RNA binder: -2; SIAE primary: -8

How did CCC(C(=O)Nc1ccc(C(=O)Nc2ccccc2C(=O)O)cc1)c1ccccc1 (stereo unspecified) do in these assays?
ABHD4 inh: -22; TCR-CD3 inh: 0; PRMT1 inh: 3; rCAG RNA binder: 75*; SIAE primary: -35; rCAG binder conf: 67*; dCAG dye counter: 27*

How did Cn1c(CNC(=O)CNS(=O)(=O)c2ccc(F)cc2F)cc(=O)n(C)c1=O do in these assays?
ABHD4 inh: -1; TCR-CD3 inh: -5; PRMT1 inh: 5; rCAG RNA binder: 2; SIAE primary: -3

What do the screens show for `CSc1ccc(/C=C(\C(=O)O)c2ccc(S(=O)(=O)N3CCCCC3)s2)cc1`?
ABHD4 inh: 2; TCR-CD3 inh: -3; PRMT1 inh: 3; rCAG RNA binder: 59*; SIAE primary: -8; rCAG binder conf: 55*; dCAG dye counter: 20*

Results for COC(=O)c1c(NC(=O)CN2CCC3(O)CCCCC3C2c2ccccc2OC)sc(C)c1C (stereo unspecified) ?
ABHD4 inh: -12; TCR-CD3 inh: 0; PRMT1 inh: -1; rCAG RNA binder: 10; SIAE primary: 4

What do the screens show for `CN1C2=N[C@H](c3ccc(Br)cc3)CC(=O)N2/C(=C\c2ccccc2)[C@@H]1c1ccccc1`?
ABHD4 inh: -3; PRMT1 inh: -4; SIAE primary: -3

How did COc1cccc(CN(C)C(=O)C2CCN(S(=O)(=O)c3cccs3)CC2)c1OC do in these assays?
ABHD4 inh: 4; TCR-CD3 inh: 0; PRMT1 inh: 1; rCAG RNA binder: 0; SIAE primary: 1

Results for COc1ccc(-c2cc(C(F)(F)F)c3c(n2)sc2c(O)cc(=O)[nH]c23)c(OC)c1 ?
ABHD4 inh: -26; TCR-CD3 inh: -11; PRMT1 inh: 6; rCAG RNA binder: 42*; SIAE primary: -2; rCAG binder conf: 42*; dCAG dye counter: 14*

How did Cc1nn(Cc2ccc(Cl)cc2Cl)c(C)c1NC(=O)c1nn(C)cc1Cl do in these assays?
ABHD4 inh: 1; TCR-CD3 inh: 2; PRMT1 inh: -1; rCAG RNA binder: -7; SIAE primary: 1

What do the screens show for `Cc1ccc(SCC(=O)Nc2ccc(S(=O)(=O)Nc3nccs3)cc2)cc1`?
ABHD4 inh: -5; TCR-CD3 inh: 7; PRMT1 inh: -2; rCAG RNA binder: 49*; SIAE primary: -7; rCAG binder conf: 50*; dCAG dye counter: 15*

How did O=C(NNc1ccc(C(F)(F)F)cc1[N+](=O)[O-])c1ccc(NS(=O)(=O)c2ccc(F)cc2)cc1 do in these assays?
ABHD4 inh: 12; TCR-CD3 inh: 5; PRMT1 inh: 12; rCAG RNA binder: 71*; SIAE primary: 13; rCAG binder conf: 61*; dCAG dye counter: 22*

What do the screens show for `Cc1ccc(/C(O)=C/C(=O)C(=O)NNC(=O)C(O)(c2ccccc2)c2ccccc2)cc1`?
ABHD4 inh: 2; TCR-CD3 inh: 2; PRMT1 inh: 1; rCAG RNA binder: 46*; SIAE primary: -7; rCAG binder conf: 29; dCAG dye counter: 13*

How did CCc1ccc(OCC(=O)Nc2ccc(S(=O)(=O)Nc3cc(C)on3)cc2)c(Br)c1 do in these assays?
ABHD4 inh: -31; TCR-CD3 inh: -1; PRMT1 inh: 13; rCAG RNA binder: 78*; SIAE primary: -10; rCAG binder conf: 74*; dCAG dye counter: 28*; DNA CAG DR: inactive

What do the screens show for `COc1ccc(-c2cc(C(=O)NC(Cc3cc4ccccc4[nH]3)C(=O)O)c(C)o2)cc1OC` (stereo unspecified)?
ABHD4 inh: 4; TCR-CD3 inh: 6; PRMT1 inh: 17; rCAG RNA binder: 49*; SIAE primary: 4; rCAG binder conf: 50*; dCAG dye counter: 15*

Bioassay records (PubChem)
